{"source": "paper PMC4467258", "about": "(Clinical Pharmacology in Drug Development, 2014)", "key": {"Solubility": {"test": "Solubility", "assay_type": "physicochemical"}, "Safety and tolerability": {"test": "Safety and tolerability", "assay_type": "in vivo, human", "outline": "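Open-label, randomized, 4-period balanced crossover in healthy adults (18–65 years, ≥40 kg; women of non-childbearing potential only). Single 1500-mg (free base equivalent) dose of test compound (peptide deformylase inhibitor) as IV mesylate salt solution, 60-minute infusion, fasted; 3-day washout between periods. Safety from observed AEs and changes over time in hematology, clinical chemistry, urinalysis, vital signs and ECGs, summarized descriptively.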"}, "[1]": {"test": "Biopharmaceutics Classification System characteristics", "assay_type": "physicochemical", "conditions": "high permeability and poor solubility; no official regulatory decision yet"}, "[2]": {"assay_type": "in vivo, human", "conditions": "for AUC(0-inf): AUC0−∞; for Tmax: median (range)", "outline": "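Open-label, randomized 4-period crossover in healthy adults (18–65 y, ≥40 kg). Each received single 1500-mg free-base-equivalent doses: 60-min IV mesylate infusion, tablet fasted or after a 490-calorie moderate-fat meal, and oral mesylate solution fasted, with 3-day washouts. Plasma sampled predose to 72 h; LC-MS/MS (5–5000 ng/mL). Noncompartmental analysis; bioavailability from oral vs IV AUC0−∞; log-transformed mixed-effects model; CVw from residual MSE.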"}, "[3]": {"conditions": "cited from earlier work"}, "[4]": {"conditions": "Fed to fasted, free base tablet"}, "[5]": {"conditions": "human, plasma, oral, 1500 mg, mean (SD), 1500-mg free base tablet, fasted state"}, "[6]": {"conditions": "human, plasma, po, 1500 mg, mean (SD), 1500-mg oral MS solution, fasted state"}}, "note": "Where “and” joins values, the source holds several entries; their conditions need not be identical. Equal entries are not always repeated. Where two headings read alike, the source gives them in different places. Marks after values point to notes of the source that are not given here."}
{"smiles": "Cc1nc(NNC(=O)[C@H](CC2CCCC2)CN(O)C=O)c(F)c(N2CCN3CCOC[C@@H]3C2)n1", "note": "[GSK1322322]", "values": [{"measurement": "solubility", "setting": "Solubility; fasted state-simulated intestinal fluid, pH 6.5, fassif", "result": "~0.5", "unit": "mg/mL"}, {"measurement": "solubility", "setting": "Solubility; pH 3.5", "result": 40, "unit": "mg/mL"}, {"measurement": "Withdrawal because of a drug-related AE (bronchospasm)", "setting": "Safety and tolerability; IV 1500 mg, period 3", "result": "One volunteer was withdrawn"}, {"measurement": "Vital signs, chemistry, or hematology data", "setting": "Safety and tolerability; all treatments", "result": "No apparent trends or changes from baseline"}, {"measurement": "Intensity of adverse events", "setting": "Safety and tolerability; all treatments, single 1500-mg doses", "result": "mild-to-moderate"}, {"measurement": "Volunteers with an AE per treatment", "setting": "Safety and tolerability; range across the four treatments", "result": "42–65%"}, {"measurement": "Biopharmaceutics Classification System class", "setting": "[1]", "result": "Class 2"}, {"measurement": "Relative bioavailability, ratio of geometric least square mean Cmax (90% CI)", "setting": "[2]; Fasted to MS", "result": "0.57 (0.48, 0.69)"}, {"measurement": "Tmax estimated median difference (90% CI)", "setting": "[2]; Fasted to MS", "result": "0.13 (0.00, 0.37) ^c h"}, {"measurement": "Relative bioavailability, ratio of geometric least square mean AUC0−∞ (90% CI)", "setting": "[2]; Fasted to MS (free base tablet fasted vs oral MS solution)", "result": "0.62 (0.56, 0.69)"}, {"measurement": "Relative bioavailability, ratio of geometric least square mean Cmax (90% CI)", "setting": "[2]; Fed to MS", "result": "0.57 (0.47, 0.68)"}, {"measurement": "Tmax estimated median difference (90% CI)", "setting": "[2]; Fed to MS", "result": "0.99 (0.63, 1.74) ^d h"}, {"measurement": "Relative bioavailability, ratio of geometric least square mean AUC0−∞ (90% CI)", "setting": "[2]; Fed to MS (free base tablet fed vs oral MS solution)", "result": "0.84 (0.76, 0.94)"}, {"measurement": "Food effect, ratio of geometric least square mean AUC0−∞ (90% CI)", "setting": "[2]; [4]", "result": "1.36 (1.22, 1.51)"}, {"measurement": "Food effect, ratio of geometric least square mean Cmax (90% CI)", "setting": "[2]; [4]", "result": "0.99 (0.82, 1.18)"}, {"measurement": "Tmax estimated median difference (90% CI)", "setting": "[2]; [4]", "result": "0.88 (0.50, 1.25) ^e h"}, {"measurement": "Relative bioavailability", "setting": "[2]; free base tablet after a meal vs fasted state", "result": 136, "unit": "%"}, {"measurement": "Absolute bioavailability, ratio of geometric least square mean AUC0−∞ (90% CI)", "setting": "[2]; free base tablet fasted vs IV, 1500 mg", "result": "0.57 (0.51, 0.63)"}, {"measurement": "Relative bioavailability", "setting": "[2]; free base tablet fasted vs oral mesylate salt solution fasted", "result": 62, "unit": "%"}, {"measurement": "Absolute bioavailability, ratio of geometric least square mean AUC0−∞ (90% CI)", "setting": "[2]; free base tablet fed vs IV, 1500 mg", "result": "0.77 (0.69, 0.86)"}, {"measurement": "Relative bioavailability", "setting": "[2]; free base tablet fed vs oral mesylate salt solution fasted", "result": 84, "unit": "%"}, {"measurement": "Increase in AUC0−∞ with food", "setting": "[2]; free base tablet, fed vs fasted state, moderate-fat/calorie meal", "result": 36, "unit": "%"}, {"measurement": "Vd", "setting": "[2]; human, plasma, iv, 1500 mg", "result": 69.2, "unit": "L"}, {"measurement": "clearance", "setting": "[2]; human, plasma, iv, 1500 mg", "result": 367, "unit": "mL/min"}, {"measurement": "AUC(0-inf)", "setting": "[2]; human, plasma, iv, 1500 mg, mean (SD), 1500-mg IV MS solution, 60-minute infusion", "result": 75400, "unit": "ng·h/mL"}, {"measurement": "Cmax", "setting": "[2]; human, plasma, iv, 1500 mg, mean (SD), 1500-mg IV MS solution", "result": 28600, "unit": "ng/mL"}, {"measurement": "Tmax", "setting": "[2]; human, plasma, iv, 1500 mg, 1500-mg IV MS solution", "result": 60, "unit": "min"}, {"measurement": "half-life", "setting": "[2]; human, plasma, iv, 1500 mg, t1/2, mean (SD), 1500-mg IV MS solution", "result": 618, "unit": "min"}, {"measurement": "AUC(0-inf)", "setting": "[2]; [5]", "result": 46100, "unit": "ng·h/mL"}, {"measurement": "AUC(0-inf)", "setting": "[2]; human, plasma, oral, 1500 mg, mean (SD), 1500-mg free base tablet, fed state (moderate-fat/calorie meal)", "result": 58900, "unit": "ng·h/mL"}, {"measurement": "Cmax", "setting": "[2]; [5]", "result": 17100, "unit": "ng/mL"}, {"measurement": "Cmax", "setting": "[2]; human, plasma, oral, 1500 mg, mean (SD), 1500-mg free base tablet, fed state", "result": 15500, "unit": "ng/mL"}, {"measurement": "Tmax", "setting": "[2]; human, plasma, oral, 1500 mg, 1500-mg free base tablet, fasted state", "result": 30, "unit": "min"}, {"measurement": "Tmax", "setting": "[2]; human, plasma, oral, 1500 mg, 1500-mg free base tablet, fed state", "result": 90, "unit": "min"}, {"measurement": "half-life", "setting": "[2]; human, plasma, oral, 1500 mg, t1/2, mean (SD), 1500-mg free base tablet, fasted state", "result": 564, "unit": "min"}, {"measurement": "half-life", "setting": "[2]; human, plasma, oral, 1500 mg, t1/2, mean (SD), 1500-mg free base tablet, fed state", "result": 522, "unit": "min"}, {"measurement": "half-life", "setting": "[2]; human, plasma, other: IV or oral, 1500 mg, t1/2, range of means after single-dose IV or oral administration", "result": "522 to 618", "unit": "min"}, {"measurement": "AUC(0-inf)", "setting": "[2]; [6]", "result": 69700, "unit": "ng·h/mL"}, {"measurement": "Cmax", "setting": "[2]; [6]", "result": 25800, "unit": "ng/mL"}, {"measurement": "Tmax", "setting": "[2]; human, plasma, po, 1500 mg, 1500-mg oral MS solution, fasted state", "result": 30, "unit": "min"}, {"measurement": "half-life", "setting": "[2]; human, plasma, po, 1500 mg, t1/2, mean (SD), 1500-mg oral MS solution, fasted state", "result": 576, "unit": "min"}, {"measurement": "Varea", "setting": "[2]; mean (SD), 1500-mg IV MS solution", "result": "317.2 (131.5) L"}, {"measurement": "CL/F", "setting": "[2]; mean (SD), 1500-mg free base tablet, fasted state", "result": "42.6 (26.6) L/h"}, {"measurement": "CL/F", "setting": "[2]; mean (SD), 1500-mg free base tablet, fed state", "result": "28.4 (9.0) L/h"}, {"measurement": "CL/F", "setting": "[2]; mean (SD), 1500-mg oral MS solution, fasted state", "result": "23.8 (7.3) L/h"}, {"measurement": "Absolute bioavailability, ratio of geometric least square mean AUC0−∞ (90% CI)", "setting": "[2]; oral MS solution fasted vs IV, 1500 mg", "result": "0.92 (0.82, 1.02)"}, {"measurement": "CVw (within coefficient of variation) of AUC0−∞", "setting": "[2]; pooled across regimens", "result": 22, "unit": "%"}, {"measurement": "CVw (within coefficient of variation) of Cmax", "setting": "[2]; pooled across regimens", "result": "39% and 38.7%"}, {"measurement": "Relative bioavailability fed vs fasted", "setting": "[3]; free base tablet 1000 mg", "result": 119, "unit": "%"}, {"measurement": "Cmax", "setting": "[3]; single 1500-mg IV dose, first-time-in-human IV study", "result": 25.5, "unit": "µg/mL"}, {"measurement": "Absolute bioavailability", "setting": "[3]; tablet formulation 1500 mg, previous phase I study", "result": 56, "unit": "%"}]}
